ChEMBL document CHEMBL3286095, “Synthesis and antiparasitic activity of new bis-arylimidamides: DB766 analogs modified in the terminal groups” (Eur J Med Chem, 2014)

Key:
L6 = test: Cytotoxicity against rat L6 cells after 3 days by Alamar blue assay; assay type: cell-based; conditions: L6, 72 h
In short: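 L6 rat myoblast cells cultured with compound for 3 days. Viability measured by Alamar blue.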

Trypanosoma cruzi [1] = test: Antiparasitic activity against Trypanosoma cruzi Tulahen LacZ/C4 amastigotes after 4 days by beta-galactosidase reporter gene assay; assay type: functional, organism-based; conditions: Tulahen LacZ/C4, 96 h
In short: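 Intracellular amastigotes of strain Tulahen LacZ/C4 given serial drug dilutions for 4 days at 37°C. The endpoint is the β-galactosidase reporter, read as a colour change after adding CPRG substrate.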

[2] = Selectivity index, ratio of IC50 for rat L6 cells to IC50 for Trypanosoma cruzi Tulahen LacZ/C4 amastigotes; assay type: toxicity, cell-based; conditions: read-out: Ratio IC50
In short: (§1)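 SI is the IC50 in cultured L6 rat myoblasts (3-day drug exposure, Alamar blue viability) divided by the parasite IC50. Parasite assays used serial dilutions at 37°C. T. cruzi: intracellular, 4 days, β-galactosidase read-out with CPRG. T. b. rhodesiense: axenic, 3 days, Alamar blue. P. falciparum: 3 days, hypoxanthine incorporation. L. amazonensis: intracellular.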

[3] = Selectivity index, ratio of IC50 for rat L6 cells to IC50 for Leishmania amazonensis; assay type: toxicity, cell-based; conditions: read-out: Ratio IC50; in short: as §1
[4] = test system: Trypanosoma brucei rhodesiense; test: Antiparasitic activity against Trypanosoma brucei rhodesiense STIB900 trypomastigotes after 3 days by Alamar blue assay; assay type: functional, organism-based; conditions: STIB900, 72 h
In short: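 Axenic trypomastigote bloodstream forms, strain STIB900, exposed to serial drug dilutions for 3 days at 37°C. Viability read by Alamar blue.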

[5] = Selectivity index, ratio of IC50 for rat L6 cells to IC50 for Trypanosoma brucei rhodesiense STIB900 trypomastigotes; assay type: toxicity, cell-based; conditions: read-out: Ratio IC50; in short: as §1
Plasmodium falciparum [6] = test: Antiparasitic activity against chloroquine-resistant Plasmodium falciparum K1 after 3 days by [3H]-hypoxanthine incorporation assay; assay type: functional, organism-based
In short: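 Erythrocytic-stage parasites exposed to serial drug dilutions at 37°C for 3 days; viability read by tritium-labelled hypoxanthine incorporation.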

[7] = Selectivity index, ratio of IC50 for rat L6 cells to IC50 for chloroquine-resistant Plasmodium falciparum K1; assay type: toxicity, cell-based; conditions: read-out: Ratio IC50; in short: as §1
Plasmodium falciparum [8] = test: Ratio of pentamidine IC50 to compound IC50 for chloroquine-resistant Plasmodium falciparum K1; assay type: functional
Trypanosoma cruzi [9] = test: Ratio of benznidazole IC50 to compound IC50 for Trypanosoma cruzi Tulahen LacZ/C4 amastigotes; assay type: functional
Leishmania amazonensis = test: Antiparasitic activity against Leishmania amazonensis infected in CD-1 mouse macrophages after 72 hrs by spectrophotometric analysis; assay type: functional, organism-based

| SMILES | IC50 (L6) | IC50 (Trypanosoma cruzi [1]) | selectivity ratio [2] | selectivity ratio [3] | IC50 [4] | selectivity ratio [5] | IC50 (Plasmodium falciparum [6]) | selectivity ratio [7] | Ratio IC50 (Plasmodium falciparum [8]) | Ratio IC50 (Trypanosoma cruzi [9]) | IC50 (Leishmania amazonensis) |
| --- | --- | --- | --- | --- | --- | --- | --- | --- | --- | --- | --- |
| O=C(Cn1ccnc1[N+](=O)[O-])NCc1ccccc1 [BENZNIDAZOLE] | > 150000 nM | 1870 nM | > 80 | – | – | – | – | – | – | – | – |
| CC(C)Oc1cc(NC(=N)c2ccccn2)ccc1-c1ccc(-c2ccc(NC(=N)c3ccccn3)cc2OC(C)C)o1 | – | 100 nM | 30 | 34.5 | 120 nM | 25 | 149 nM | 20.1 | – | – | – |
| Cc1nc(C(=N)Nc2ccc(-c3ccc(-c4ccc(NC(=N)c5csc(C)n5)cc4OC(C)C)o3)c(OC(C)C)c2)cs1 | 4700 nM | 2300 nM | 2.04 | 27.6 | 740 nM | 6.36 | 87 nM | 54 | – | – | – |
| CC(C)Oc1cc(NC(=N)c2ccc[nH]2)ccc1-c1ccc(-c2ccc(NC(=N)c3ccc[nH]3)cc2OC(C)C)o1 | 1000 nM | 4100 nM | 0.24 | 1.11 | 115 nM | 8.69 | 25 nM | 40 | – | – | – |
| CC(=O)Nc1nc(C(=N)Nc2ccc(-c3ccc(-c4ccc(NC(=N)c5csc(NC(C)=O)n5)cc4OC(C)C)o3)c(OC(C)C)c2)cs1.Cl | 600 nM | 1600 nM | 0.38 | 2.73 | 12 nM | 50 | 9 nM | 66.7 | 5 | – | – |
| CC(C)Oc1cc(NC(=N)c2cc(Br)cs2)ccc1-c1ccc(-c2ccc(NC(=N)c3cc(Br)cs3)cc2OC(C)C)o1 | > 108000 nM | > 108000 nM | – | – | 43900 nM | > 2.46 | 992 nM | > 109 | – | – | – |
| CC(C)Oc1cc(NC(=N)c2cn(C)cn2)ccc1-c1ccc(-c2ccc(NC(=N)c3cn(C)cn3)cc2OC(C)C)o1 | 8000 nM | 18000 nM | 0.44 | 1.6 | 108 nM | 74.1 | 54 nM | 148 | – | – | – |
| CC(C)Oc1cc(NC(=N)c2ccc(Br)s2)ccc1-c1ccc(-c2ccc(NC(=N)c3ccc(Br)s3)cc2OC(C)C)o1 | > 110000 nM | > 110000 nM | – | – | 17000 nM | > 6.47 | 914 nM | > 120 | – | – | – |
| CC(C)Oc1cc(NC(=N)c2ccn(C)n2)ccc1-c1ccc(-c2ccc(NC(=N)c3ccn(C)n3)cc2OC(C)C)o1 | 1400 nM | 6100 nM | 0.23 | 1.89 | 436 nM | 3.21 | 70 nM | 20 | – | – | – |
| CNc1nc(C(=N)Nc2ccc(-c3ccc(-c4ccc(NC(=N)c5csc(NC)n5)cc4OC(C)C)o3)c(OC(C)C)c2)cs1 | 800 nM | 2300 nM | 0.35 | 2.67 | 92 nM | 8.69 | 31 nM | 25.8 | – | – | – |
| CC(C)Oc1cc(NC(=N)c2cnccn2)ccc1-c1ccc(-c2ccc(NC(=N)c3cnccn3)cc2OC(C)C)o1 | > 129000 nM | 16000 nM | > 8.1 | 34.8 | 8080 nM | > 16 | 552 nM | > 234 | – | – | – |
| CC(=O)N(C)c1nc(C(=N)Nc2ccc(-c3ccc(-c4ccc(NC(=N)c5csc(N(C)C(C)=O)n5)cc4OC(C)C)o3)c(OC(C)C)c2)cs1 | 800 nM | 3100 nM | 0.26 | 0.99 | 78 nM | 10.3 | 35 nM | 22.6 | – | – | – |
| CC(C)Oc1cc(NC(=N)c2ncccn2)ccc1-c1ccc(-c2ccc(NC(=N)c3ncccn3)cc2OC(C)C)o1.Cl | 5800 nM | 200 nM | 29 | 8.29 | 32 nM | 181 | 8.5 nM | 682 | 5 | 9 | – |
| CC(C)Oc1cc(NC(=N)c2cccnn2)ccc1-c1ccc(-c2ccc(NC(=N)c3cccnn3)cc2OC(C)C)o1 | 1800 nM | 1500 nM | 1.2 | 1.64 | 1700 nM | 1.06 | 582 nM | 3.09 | – | – | – |
| CC(C)Oc1cc(NC(=N)c2csc(N)n2)ccc1-c1ccc(-c2ccc(NC(=N)c3csc(N)n3)cc2OC(C)C)o1 | 3700 nM | 5600 nM | 0.66 | 2.18 | 357 nM | 10.4 | 39 nM | 94.9 | – | – | – |
| CC(C)Oc1cc(NC(=N)c2ncc[nH]2)ccc1-c1ccc(-c2ccc(NC(=N)c3ncc[nH]3)cc2OC(C)C)o1 | 1600 nM | 600 nM | 2.67 | 4.32 | 60 nM | 26.7 | 15 nM | 107 | – | – | – |
| Cc1csc(C(=N)Nc2ccc(-c3ccc(-c4ccc(NC(=N)c5nc(C)cs5)cc4OC(C)C)o3)c(OC(C)C)c2)n1 | > 122000 nM | > 122000 nM | – | > 12.2 | 78600 nM | > 1.55 | 999 nM | > 122 | – | – | > 10000 nM |
